MPTP block: mitochondrial permeability transition pore inhibitors, primary screen, biochemical, isolated mouse mitochondria, absorbance; Ca2+ swelling absorbance, 30 min; inhibition, % at 10 µM; 1.4% of 360,000 active;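 active = inhibition of 50% or more, scaled per plate between neutral and stimulator controls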
Beta2AR agonist: beta2AR agonists driving receptor internalization, primary screen, cell-based, FAP fluorogen, flow cytometry; response, % (test concentration not listed); Beta-2 adrenergic receptor (Homo sapiens), P07550; 0.43% of 340,000 active; Am2.2-beta2AR cells;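 active = response above a set limit, near 3 SD of response in nonfluorescent compounds, cut at about 42% in these data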
Target sequence (P07550 whole entry, looked up): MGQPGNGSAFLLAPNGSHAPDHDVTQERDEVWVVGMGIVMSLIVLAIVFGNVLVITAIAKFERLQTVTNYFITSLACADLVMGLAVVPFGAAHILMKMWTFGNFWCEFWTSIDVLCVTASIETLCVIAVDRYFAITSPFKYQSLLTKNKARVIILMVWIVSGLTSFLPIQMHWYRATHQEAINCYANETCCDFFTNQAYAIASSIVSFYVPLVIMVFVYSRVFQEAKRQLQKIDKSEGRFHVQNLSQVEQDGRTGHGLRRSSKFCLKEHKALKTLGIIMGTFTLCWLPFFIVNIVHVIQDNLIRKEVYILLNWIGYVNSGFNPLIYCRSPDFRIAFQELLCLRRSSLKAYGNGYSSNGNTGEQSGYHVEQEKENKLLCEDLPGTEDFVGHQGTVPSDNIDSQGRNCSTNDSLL
V-ATPase pHluor: regulators of yeast V-ATPase proton pumping, primary screen, pHLuorin cytosolic pH fluorescence. S. cerevisiae. response, % at 10 µM. 0.37% of 350,000 active; in the data active = response mostly above about 7.3%, no sharp cut-off; inactive = mostly below about 5.4%; also: actives read high
rCAG RNA binder: binders of r(CAG) RNA repeats, primary screen, biochemical, fluorescence; r(CAG) RNA repeat, TO-PRO-1 dye displacement fluorescence; inhibition, % at 3 µM; 1.3% of 370,000 active; AID 651821, 2012;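 active = inhibition above the plate cutoff, the mean of all test compounds on that plate plus 3 SD, cut at about 35% in these data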;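 also: higher means more dye released from RNA so lower well fluorescence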
T cell HTS: modulators of CD8 T cell-vesicle binding, primary screen, mouse 2C CD8+ T cells, flow cytometry | AID 2052, 2009 | response (vesicle binding), % at 7 µM | 0.068% of 330,000 active | 2C CD8+ T cell-vesicle binding; active compounds read low;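 active = response, share of CD8 T cells binding vesicles, and their 90th percentile fluorescence all below set limits, cut at about 80% in these data, passing the limit was not always enough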;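 also: values below 100% mean blocked vesicle binding to the CD8+ T cells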
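Also added: QL9-peptide-loaded Drosophila micro-vesicles bearing Ld, ICAM-1 and B7-1; Test system: purified 2C TCR transgenic mouse naive CD8+ T cells; Measured by: cytometric PE anti-B7-1 and Alexa647 anti-CD8 signals after 1% paraformaldehyde fixation; Timing: binding step 1.5 h, 37 °C, antibody labelling 20 min, ice.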
Exocytosis inh: LAMP-1 surface exposure blockers, TALL-104 cells – cell-based, flow cytometry, MLPCN library, primary screen; TALL-104 LAMP-1 surface exposure; cells stimulated with thapsigargin and PMA; inhibition, % at 10 µM; 0.66% of 360,000 active; AID 651702, 2012;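 active = inhibition above about 55%, limit read from the data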
MPTP counter: fluorescence retest of MPTP screen hits in isolated mitochondria, single concentration; shares compounds with MPTP block; membrane potential, Rhodamine 123 fluorescence; inhibition, % at 10 µM; 78% of 5,000 active; in the data active = inhibition above about 22%
MPTP swell DR: mitochondrial permeability transition pore inhibitors, dose response, biochemical, absorbance, uHTS hits; shares compounds with MPTP block; isolated mitochondria swelling; 58% of 780 active; IC50, µM; AID 651561, 2012; in the data active = IC50 below about 20 µM
MPTP counter DR: fluorescent counter-screen in isolated mitochondria, dose response, counter-screen for MPTP inhibitor project, biochemical, fluorescence, uHTS hits; AID 651564, 2012; IC50, µM; isolated mitochondria counterscreen, fluorescence read-out; 49% of 780 active; shares compounds with MPTP block; in the data active = IC50 below about 80 µM
Large screens that a line does not name were inactive (follow-up assays come after a bar, where shown). Only some compounds are listed: those with a hit (about 3.8% of all), similar ones and a draw of the others.

O=C(COc1ccccc1C(=O)c1cnn(-c2ccccc2)c1)Nc1ccc2ccccc2c1	none
Clc1cccc2c1Sc1ccccc1CC2N1CCNCC1 (configuration not stated)	MPTP block 93, Exocytosis inh inconclusive | MPTP counter inactive
Cc1nn(-c2ccccc2)c(N2CCCC2)c1/C=N/NC(=O)c1cc2ccccc2cc1O	MPTP block 97 | MPTP counter 70
O=[N+]([O-])c1c(NCc2ccco2)ccc2nonc12	none
O=c1oc2ccccc2c(Nc2ccc3ccccc3c2)c1[N+](=O)[O-]	MPTP block 62.5 (no result: rCAG RNA binder) | MPTP counter 77.8
Cc1c(Cl)cccc1NC(=S)NCc1ccccc1Cl	MPTP block 84 | MPTP counter 94
Nc1c(C(=O)O)sc2nc(-c3ccccc3)c3c(c12)CCCC3	none
Cc1nnc(SCC(=O)N2CCC(Cc3ccccc3)CC2)n(N)c1=O	none
COC(=O)C1CN(Cc2ccc(F)cc2)CCS(=O)(=O)N1Cc1cn(Cc2ccc(F)cc2)nn1 (configuration not stated)	none (no result: MPTP block, Beta2AR agonist, V-ATPase pHluor, T cell HTS, Exocytosis inh)
Cc1cc(O)c2c(c1O)C(=O)[C@]13C(=C2O)C(=O)[C@@H]2[C@@H](O)[C@H]1[C@@H]1[C@H](O)[C@H]3C(=O)C3=C(O)c4c(O)cc(C)c(O)c4C(=O)[C@]312	MPTP block 104 (no result: rCAG RNA binder) | MPTP counter inactive
Cc1ccccc1NC(=O)CN1C(=O)S/C(=C\c2ccc(-c3cc(C(=O)O)ccc3C)o2)C1=O	none (no result: T cell HTS)
O=[N+]([O-])/C(C=Nc1ccccc1O)=C\Nc1ccccc1O	MPTP block 83 (no result: T cell HTS) | MPTP counter inactive
O=[N+]([O-])c1cccc(N=Nc2ccc(O)cc2O)c1	MPTP block 84 (no result: T cell HTS) | MPTP counter 73
CCC(C)N(C(=O)Cn1nc(Cc2ccncc2)c2ccccc2c1=O)C(C)CC (configuration not stated)	none (no result: MPTP block, Beta2AR agonist, V-ATPase pHluor, T cell HTS, Exocytosis inh)
CCc1cc2c3c(c1)C(C)CC(C)(C)N3C(=O)/C2=C1\SC(=O)NC1=O (configuration not stated)	MPTP block 55 | MPTP counter 47
CN(C)CCCN(C(=O)c1ccc(S(=O)(=O)N(C)C)cc1)c1nc2cc3c(cc2s1)OCO3	none
Oc1ccccc1-c1cc(-c2cccc(F)c2)n[nH]1	MPTP block 58 | MPTP counter 71
COC(=O)c1cc(S(=O)(=O)N2CCN(c3cccc(C(F)(F)F)c3)CC2)cn1C	none (no result: MPTP block, Beta2AR agonist, V-ATPase pHluor, T cell HTS, Exocytosis inh)
CC1(C)CC(=O)N(CC(=O)N2CCN(c3cccc(Cl)c3Cl)CC2)c2ccccc2S1(=O)=O	none (no result: MPTP block, Beta2AR agonist, V-ATPase pHluor, T cell HTS, Exocytosis inh)
CCc1c(C)c(C#N)c2[nH]c3ccccc3n2c1=S	MPTP block 89.6 | MPTP counter 80.7
NCC/C=C1/c2ccccc2CSc2ccccc21	MPTP block 88 | MPTP counter inactive | MPTP swell DR 6.8 | MPTP counter DR inactive
FC(F)(F)c1cccc(NC(=S)NCc2ccc(Cl)cc2)c1	MPTP block 78 | MPTP counter 88
COc1ccc(NC(=O)CCCNS(=O)(=O)c2ccc3[nH]c(=O)oc3c2)cc1OC	none (no result: MPTP block, Beta2AR agonist, V-ATPase pHluor, T cell HTS, Exocytosis inh)
Cc1ccc(C(=O)NC(=S)Nc2cccc(NC(=O)c3ccccc3)c2)cc1[N+](=O)[O-]	none
CN(C)C(=O)C[C@H]1C[C@@H]2c3cc(NC(=O)NC4CCCC4)ccc3O[C@@H]2[C@@H](CO)O1	none (no result: MPTP block, Beta2AR agonist, V-ATPase pHluor, T cell HTS, Exocytosis inh)
CN(C)CCCN(C(=O)c1ccc(S(=O)(=O)N2CCc3ccccc3C2)cc1)c1nc2c(F)cccc2s1	none

Compound activity (PubChem)
